# ChEMBL document CHEMBL5055625, “Saturated Oxo Fatty Acids (SOFAs): A Previously Unrecognized Class of Endogenous Bioactive Lipids Exhibiting a Cell Growth Inhibitory Activity” (J Med Chem, 2021)
# Active and inactive are the calls of the source. The calls are words filed in the database; no cut-off is given here.
# How the values were obtained:
# A549 [1] = assay: Growth inhibition of human A549 cells measured after 72 hrs by MTT assay; assay type: functional, cell-based; conditions: A549, 72 h
# Outline: (§1)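 A549, Caco-2 and SF268 cells were grown in DMEM (4.5 g/L glucose) with 10% heat-inactivated FBS and pen-strep at 37 °C, 5% CO2. After 24 h, medium was replaced with compound at 10, 25, 35, 50 or 75 μM (final 0.5% DMSO; vehicle controls) for 72 h. MTT (0.25 mg/mL final) was added for 3 h, formazan was dissolved in DMSO, and A570 minus A690 was read. Triplicate wells per condition were normalized to DMSO control as 100%; IC50 was taken from dose-response curves over ≥3 experiments.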
# Caco-2 = assay: Growth inhibition of human Caco-2 cells up to 75 uM measured after 72 hrs by MTT assay; assay type: functional, cell-based; outline: as §1
# SF-268 = assay: Growth inhibition of human SF-268 cells upto 75 microM measured after 72 hrs by MTT assay; assay type: functional, cell-based; outline: as §1
# A549 [2] = assay: Growth inhibition of human A549 cells at 50 microM measured after 72 hrs by MTT assay; assay type: functional; conditions: for inhibition of growth at 50 µM: read-out: GI; outline: as §1
# A549 [3] = assay: Antitumor activity against human A549 cells assessed as decrease in STAT3 mRNA expression measured at 50 microM by RT-PCR analysis; assay type: functional, cell-based
# Outline: (§2)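 A549 cells were treated with 50 μM compound alongside DMSO controls. mRNA levels were measured by quantitative real-time RT-PCR and expressed relative to the DMSO control.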
# A549 [4] = assay: Antitumor activity against human A549 cells assessed as decrease in c-myc mRNA expression measured at 50 microM by RT-PCR analysis; assay type: functional, cell-based; outline: as §2
# A549 [5] = assay: Down regulation of […] protein expression in human A549 cells measured at 50 uM by Western blot analysis; assay type: functional, cell-based
# Outline: (§3)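 A549 cells were treated with 50 μM compound or DMSO and lysed in RIPA buffer; lysates were spun at 17 000g for 15 min at 4 °C and protein was measured by Bradford assay. 35 μg of protein was run on SDS-PAGE and semidry-transferred to nitrocellulose, then blocked 1 h in 5% BSA/TBS-0.1% Tween-20. Blots were probed overnight at 4 °C with anti-phospho-STAT3 and anti-STAT3 (1:1000) plus β-actin (1:20 000) as loading control, followed by secondary antibodies for 1.30 h at r.t.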
# [6] = target: Signal transducer and activator of transcription 3 (Homo sapiens) (UniProt P40763); assay: Inhibition of phosphorylated STAT3 expression in human A549 cells measured at 50 uM by Western blot analysis; assay type: cell-based; outline: as §3
# HUVEC = assay: Growth inhibition of HUVEC cells upto 75 microM measured after 72 hrs by MTT assay; assay type: cell-based; conditions: human
# Chain of Signal transducer and activator of transcription 3 (Homo sapiens) (P40763 whole entry): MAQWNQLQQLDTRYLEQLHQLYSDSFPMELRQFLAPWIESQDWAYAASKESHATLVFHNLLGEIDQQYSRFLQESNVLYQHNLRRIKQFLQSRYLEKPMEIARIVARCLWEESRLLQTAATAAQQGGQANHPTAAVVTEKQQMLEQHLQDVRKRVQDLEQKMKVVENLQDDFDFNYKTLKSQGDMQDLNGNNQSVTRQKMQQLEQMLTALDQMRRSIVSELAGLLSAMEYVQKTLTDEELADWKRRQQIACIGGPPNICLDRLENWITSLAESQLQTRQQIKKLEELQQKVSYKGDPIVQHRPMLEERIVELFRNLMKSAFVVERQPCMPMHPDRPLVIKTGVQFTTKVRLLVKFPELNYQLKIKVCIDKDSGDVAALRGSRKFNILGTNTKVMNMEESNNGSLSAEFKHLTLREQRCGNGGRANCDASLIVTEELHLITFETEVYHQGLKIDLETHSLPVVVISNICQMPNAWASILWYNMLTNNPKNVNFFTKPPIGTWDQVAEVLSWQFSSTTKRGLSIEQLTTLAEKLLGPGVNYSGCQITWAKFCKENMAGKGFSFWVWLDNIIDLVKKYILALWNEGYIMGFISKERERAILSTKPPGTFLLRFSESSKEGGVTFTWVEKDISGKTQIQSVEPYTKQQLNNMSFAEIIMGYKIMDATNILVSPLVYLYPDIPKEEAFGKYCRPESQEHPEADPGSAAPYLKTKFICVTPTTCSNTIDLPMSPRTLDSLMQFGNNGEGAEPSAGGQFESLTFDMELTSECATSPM
SMILES,IC50 (A549 [1]) [µM],growth inhibition (GI) (Caco-2),growth inhibition (GI) (SF-268),inhibition of growth at 50 µM (A549 [2]) [%],Activity (A549 [3]),Activity (A549 [4]),Activity (A549 [5]),inhibition [6],growth inhibition (GI) (A549 [2]),Activity (HUVEC)
CCCCCCCCCCC(=O)CCCCCCC(=O)O,37,inactive,inactive,> 50,–,–,–,–,–,–
CCCCCCCCCCCC(=O)CCCCCC(=O)O,28,inactive,inactive,> 50,Active,Active,Active,Active,–,–
CCCCCCCCCCCCCCCCCC(=O)O,–,–,–,–,–,–,–,–,inactive,–
CCCCCCCCCCCCCC(=O)CCCC(=O)O,49,–,–,> 50,–,–,–,–,–,–
CCCCCCCCCCCCC(=O)CCCCC(=O)O,26,inactive,inactive,> 50,Active,Active,Active,Active,–,Non-Toxic
CCCCCCCCCCC[C@@H](O)CCCCCC(=O)O,–,–,–,> 50,–,–,–,–,–,Non-Toxic
CCCCCCCCCCCCCCCC(=O)O,–,–,–,–,–,–,–,–,inactive,–
CCCCCCCCCC(O)CCCCCCCC(=O)O (stereo not drawn),–,–,–,> 50,–,–,–,–,–,–
